From ChEMBL document CHEMBL1126849, “Synthesis of A-ring fluorinated derivatives of (17 alpha,20E/Z)-[125I]iodovinylestradiols: effect on receptor binding and receptor-mediated target tissue uptake” (J Med Chem, 1993)

Tests used:
[1] = tested on: Rattus norvegicus; assay: Biodistribution in lungs of immature female rat after 1 hr administration of 3 micro Ci (111 kBq) in the absence of 60 microg estradiol; format: ADME, organism-based, Lung; settings: in vivo
In short: (§1)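 Immature female Long Evans rats (21–24 days, 45–70 g), unanesthetized in retention cages, given 3 µCi (111 kBq) 125I-labeled steroid i.v. via lateral tail vein. Vehicle was ethanol diluted in saline containing 1% Tween-80, giving 9% ethanol final. The blocking group received 60 µg unlabeled estradiol co-injected. Rats were killed under ether by axillary bleeding, and tissues were KCl-washed and gamma-counted. Data are %ID/g, mean ± SE, n=3–5.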

[2] = tested on: Rattus norvegicus; assay: Biodistribution in blood of immature female rat after 5 hour administration of 3 micro Ci (111 kBq) in the absence of 60 microg estradiol; format: ADME, organism-based; settings: in vivo; in short: as §1
[3] = tested on: Rattus norvegicus; assay: Biodistribution in fat of immature female rat after 3 hour administration of 3 micro Ci (111 kBq) in the absence of 60 microg estradiol; format: ADME, organism-based, Adipose tissue; settings: in vivo; in short: as §1
[4] = tested on: Rattus norvegicus; assay: Biodistribution in uterus of immature female rat after 1 hr administration of 3 micro Ci (111 kBq) in the presence of (+E2); format: ADME, organism-based; settings: in vivo
In short: (§2)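 Immature female Long Evans rats (21–24 days, 45–70 g), 3–5 per group, unanesthetized in retention cages, given 3 μCi (111 kBq) 125I-labeled steroid by lateral tail vein. Vehicle: ethanol diluted with saline containing 1% Tween-80, final ethanol 9%. +E2 group co-injected 60 μg unlabeled estradiol (1 h only). Killed under ether; tissues KCl-washed, weighed, gamma-counted. Output: %ID/g (mean, SE) and uterus to blood or nontarget (muscle, spleen, lungs) ratios.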

[5] = tested on: Rattus norvegicus; assay: Biodistribution in blood of immature female rat after 3 hour administration of 3 micro Ci (111 kBq) in the absence of 60 microg estradiol; format: ADME, organism-based; settings: in vivo; in short: as §1
[6] = tested on: Rattus norvegicus; assay: Biodistribution in liver of immature female rat after 1 hr administration of 3 micro Ci (111 kBq) in the presence of (+E2); format: ADME, organism-based; settings: in vivo; in short: as §1
[7] = tested on: Rattus norvegicus; assay: Biodistribution in fat of immature female rat after 5 hour administration of 3 micro Ci (111 kBq) in the absence of 60 microg estradiol; format: ADME, organism-based, Adipose tissue; settings: in vivo; in short: as §1
[8] = tested on: Rattus norvegicus; assay: Biodistribution in spleen of immature female rat after 3 hour administration of 3 micro Ci (111 kBq) in the absence of 60 microg estradiol; format: ADME, organism-based; settings: in vivo
In short: (§3)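 Immature female Long Evans rats (21–24 days, 45–70 g), three to five per group, given 125I-labeled steroid (3 μCi, 111 kBq) by lateral tail vein without anesthesia. Vehicle: ethanol diluted in saline with 1% Tween-80, final ethanol 9%, 0.22 μm filtered. +E2 groups received 60 μg unlabeled estradiol co-injected. Killed under ether at set times; tissues KCl-washed, blotted, weighed, gamma counted; %ID/g, mean with SE.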

[9] = tested on: Rattus norvegicus; assay: Biodistribution in thyroid of immature female rat after 3 hour administration of 3 micro Ci (111 kBq) in the absence of 60 microg estradiol; format: ADME, organism-based, Thyroid gland; settings: in vivo; in short: as §3
[10] = tested on: Rattus norvegicus; assay: Biodistribution in muscle of immature female rat after 12 hour administration of 3 micro Ci (111 kBq) in the absence of 60 microg estradiol; format: ADME, organism-based, Muscle tissue; settings: in vivo; in short: as §3
[11] = tested on: Rattus norvegicus; assay: Biodistribution in kidney of immature female rat after 1 hr administration of 3 micro Ci (111 kBq) in the absence of 60 microg estradiol; format: ADME, organism-based; settings: in vivo; in short: as §1
[12] = tested on: Rattus norvegicus; assay: Biodistribution in lungs of immature female rat after 3 hour administration of 3 micro Ci (111 kBq) in the absence of 60 microg estradiol; format: ADME, organism-based, Lung; settings: in vivo; in short: as §3
[13] = tested on: Rattus norvegicus; assay: Biodistribution in uterus of immature female rat after 3 hour administration of 3 micro Ci (111 kBq) in the absence of 60 microg estradiol; format: ADME, organism-based; settings: in vivo; in short: as §2
[14] = tested on: Rattus norvegicus; assay: Biodistribution in uterus / blood of immature female rat after 5 hour administration of 3 micro Ci (111 kBq) in the absence of 60 microg estradiol; format: ADME, organism-based; settings: in vivo
In short: (§4)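 Same in vivo procedure: immature female Long Evans rats (21–24 days), three to five per group, 3 μCi (111 kBq) tracer i.v. via tail vein in 9% ethanol/saline/1% Tween-80, ± 60 μg estradiol co-injected at 1 h. Uterus %ID/g (gamma counting) divided by blood, or by nontarget organ (muscle, spleen, lungs), %ID/g to give ratios.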

[15] = tested on: Rattus norvegicus; assay: Biodistribution in uterus / spleen, muscle, lungs of immature female rat after 1 hr administration of 3 micro Ci (111 kBq) in the presence of (+E2); format: ADME, organism-based; settings: in vivo; in short: as §4
[16] = target: T1, Estrogen receptor (Mus musculus) (UniProt O08537+P19785); assay: Relative binding affinity (RBA) for murine cytoplasmic estrogen receptor at 4C for 2 hr; format: protein assay
In short: (§5)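 Murine uterine cytoplasmic extract incubated 2 h at 4 °C or at 25 °C with 20 nM [3H]estradiol and competitors at 2 nM–20 μM. RBA is taken as 100 × the ratio of competitor to unlabeled estradiol concentration needed for 50% competition of specific [3H]estradiol binding.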

[17] = tested on: Rattus norvegicus; assay: Biodistribution in uterus / blood of immature female rat after 3 hour administration of 3 micro Ci (111 kBq) in the absence of 60 microg estradiol; format: ADME, organism-based; settings: in vivo; in short: as §4
[18] = tested on: Rattus norvegicus; assay: Biodistribution in liver of immature female rat after 12 hour administration of 3 micro Ci (111 kBq) in the absence of 60 microg estradiol; format: ADME, organism-based; settings: in vivo; in short: as §1
[19] = tested on: Rattus norvegicus; assay: Biodistribution in uterus / spleen, muscle, lungs of immature female rat after 12 hour administration of 3 micro Ci (111 kBq) in the absence of 60 microg estradiol; format: ADME, organism-based; settings: in vivo; in short: as §2
[20] = tested on: Rattus norvegicus; assay: Biodistribution in spleen of immature female rat after 1 hr administration of 3 micro Ci (111 kBq) in the presence of (+E2); format: ADME, organism-based; settings: in vivo; in short: as §3
[21] = target: T1, Estrogen receptor (Mus musculus); assay: Relative binding affinity (RBA) for murine cytoplasmic estrogen receptor at 4C for 18 hr; format: protein assay
In short: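 Competitive binding on murine uterine cytoplasmic extract with 20 nM [3H]estradiol and competitor steroids at 2 nM–20 μM, incubated 18 h at 0–4 °C. RBA = 100 × ratio of […] concentration giving 50% competition for specific binding. Mean of three experiments with SD.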

[22] = target: T1, Estrogen receptor (Mus musculus); assay: Relative binding affinity (RBA) for murine cytoplasmic estrogen receptor at 25 degree C for 2 hr; format: protein assay; in short: as §5
[23] = tested on: Rattus norvegicus; assay: Biodistribution in uterus / spleen, muscle, lungs of immature female rat after 3 hour administration of 3 micro Ci (111 kBq) in the absence of 60 microg estradiol; format: ADME, organism-based; settings: in vivo; in short: as §2
[24] = tested on: Rattus norvegicus; assay: Biodistribution in fat of immature female rat after 1 hr administration of 3 micro Ci (111 kBq) in the presence of (+E2); format: ADME, organism-based, Adipose tissue; settings: in vivo; in short: as §1
[25] = tested on: Rattus norvegicus; assay: Biodistribution in muscle of immature female rat after 3 hour administration of 3 micro Ci (111 kBq) in the absence of 60 microg estradiol; format: ADME, organism-based, Muscle tissue; settings: in vivo; in short: as §3
[26] = tested on: Rattus norvegicus; assay: Biodistribution in blood of immature female rat after 1 hr administration of 3 micro Ci (111 kBq) in the absence of 60 microg estradiol; format: ADME, organism-based; settings: in vivo; in short: as §1
[27] = tested on: Rattus norvegicus; assay: Biodistribution in spleen of immature female rat after 5 hour administration of 3 micro Ci (111 kBq) in the absence of 60 microg estradiol; format: ADME, organism-based; settings: in vivo; in short: as §3
[28] = tested on: Rattus norvegicus; assay: Biodistribution in liver of immature female rat after 1 hr administration of 3 micro Ci (111 kBq) in the absence of 60 microg estradiol; format: ADME, organism-based; settings: in vivo; in short: as §1
[29] = tested on: Rattus norvegicus; assay: Biodistribution in kidney of immature female rat after 3 hour administration of 3 micro Ci (111 kBq) in the absence of 60 microg estradiol; format: ADME, organism-based; settings: in vivo; in short: as §1

T1 sequence (O08537 whole entry, looked up): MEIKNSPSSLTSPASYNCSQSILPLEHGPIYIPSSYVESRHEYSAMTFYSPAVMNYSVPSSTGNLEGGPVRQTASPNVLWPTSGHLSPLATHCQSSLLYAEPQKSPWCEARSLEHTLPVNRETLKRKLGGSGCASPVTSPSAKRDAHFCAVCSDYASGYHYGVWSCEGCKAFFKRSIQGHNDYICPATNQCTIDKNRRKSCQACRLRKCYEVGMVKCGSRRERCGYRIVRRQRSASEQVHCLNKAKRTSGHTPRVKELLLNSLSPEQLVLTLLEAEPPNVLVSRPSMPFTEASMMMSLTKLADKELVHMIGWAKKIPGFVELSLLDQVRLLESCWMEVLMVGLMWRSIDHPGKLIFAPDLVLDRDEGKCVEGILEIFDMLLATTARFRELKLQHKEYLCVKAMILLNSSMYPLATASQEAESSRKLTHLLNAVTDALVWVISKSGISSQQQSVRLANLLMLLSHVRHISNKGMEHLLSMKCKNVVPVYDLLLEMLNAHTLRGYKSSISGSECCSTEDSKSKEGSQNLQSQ
T1 sequence (P19785 whole entry, looked up): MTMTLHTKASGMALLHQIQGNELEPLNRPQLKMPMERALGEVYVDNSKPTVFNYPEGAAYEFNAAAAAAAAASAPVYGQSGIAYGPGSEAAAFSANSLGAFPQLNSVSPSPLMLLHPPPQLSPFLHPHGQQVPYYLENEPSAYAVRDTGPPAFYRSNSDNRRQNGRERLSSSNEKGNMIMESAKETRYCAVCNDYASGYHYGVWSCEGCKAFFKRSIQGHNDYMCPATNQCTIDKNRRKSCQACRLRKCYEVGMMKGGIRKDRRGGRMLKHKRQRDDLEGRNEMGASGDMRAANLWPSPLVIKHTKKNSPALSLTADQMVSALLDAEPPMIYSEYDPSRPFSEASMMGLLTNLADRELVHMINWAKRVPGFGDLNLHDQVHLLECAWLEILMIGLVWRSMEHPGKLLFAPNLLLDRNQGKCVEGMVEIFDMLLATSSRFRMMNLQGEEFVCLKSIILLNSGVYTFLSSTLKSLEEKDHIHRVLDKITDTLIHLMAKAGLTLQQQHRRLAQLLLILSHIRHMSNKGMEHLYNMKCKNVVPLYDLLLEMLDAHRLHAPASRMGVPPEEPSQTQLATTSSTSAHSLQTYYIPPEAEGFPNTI

Row | SMILES | ID/g [1] [%] | ID/g [2] [%] | ID/g [3] [%] | ID/g [4] [%] | ID/g [5] [%] | ID/g [6] [%] | ID/g [7] [%] | ID/g [8] [%] | ID/g [9] [%] | ID/g [10] [%] | ID/g [11] [%] | ID/g [12] [%] | ID/g [13] [%] | uterus to blood ratio [14] [%] | uterus to blood %ID/g ratio (unitless) [17] [%] | ID/g [18] [%] | ID/g [20] [%] | ID/g [24] [%] | ID/g [25] [%] | ID/g [26] [%] | other results
1 | C[C@]12CC[C@@H]3c4ccc(O)c(F)c4CC[C@H]3[C@@H]1CC[C@@]2(O)/C=C/I | 0.89 | 0.26 | 1.59 | 0.77 | 0.96 | 3.06 | 1.67 | 0.36 | 128 | 0.06 | 0.93 | 0.57 | 4.24 | 9.01 | 4.56 | 0.59 | 0.51 | 1.14 | 0.31 | 0.78 | uterus-to-nontarget tissue uptake ratio [15]: 1.17%; RBA [16]: 58.7; uterus to nontarget tissue ratio [19]: 5.4%; RBA [21]: 55.9; RBA [22]: 29.1; Uterus to nontarget tissue (spleen, muscle, lungs) uptake ratio [23]: 11.38%; ID/g [27]: 0.17%; ID/g [28]: 2.91%; ID/g [29]: 0.59%
2 | C[C@]12CC[C@@H]3c4cc(F)c(O)cc4CC[C@H]3[C@@H]1CC[C@@]2(O)/C=C/I | 1 | 0.29 | 3.17 | 0.52 | 0.42 | 3.86 | 2.39 | 0.32 | 39.1 | 0.03 | 0.87 | 0.48 | 0.53 | 1.15 | 1.4 | 1.58 | 0.56 | 2.93 | 0.37 | 0.53 | RBA [16]: 30.4; RBA [21]: 6.2; RBA [22]: 5.3; ID/g [27]: 0.27%; ID/g [28]: 3.95%; ID/g [29]: 0.47%
3 | C[C@@H]1Cc2c(ccc(O)c2F)[C@H]2CC[C@@]3(C)[C@@H](CC[C@@]3(O)/C=C/I)[C@H]12 | 1.47 | 0.39 | 4 | 1.14 | 0.32 | 5.84 | 4.59 | 0.91 | 70 | 0.16 | 1.41 | 0.93 | 5.29 | 16.4 | 17.28 | 1.57 | 1.29 | 5.65 | 0.43 | 0.38 | uterus-to-nontarget tissue uptake ratio [15]: 0.85%; uterus to nontarget tissue ratio [19]: 15.57%; Uterus to nontarget tissue (spleen, muscle, lungs) uptake ratio [23]: 7.15%; ID/g [27]: 0.8%; ID/g [28]: 4.36%; ID/g [29]: 0.95%
4 | C[C@]12CC[C@@H]3c4cc(F)c(O)cc4CC[C@H]3[C@@H]1CC[C@@]2(O)/C=C\I | 0.81 | 0.3 | 2.21 | 0.68 | 0.42 | 2.58 | 1.13 | 0.29 | 75.3 | 0.05 | 0.88 | 0.39 | 5.44 | 12.09 | 12.98 | 0.81 | 1 | 2.88 | 0.28 | 0.61 | uterus-to-nontarget tissue uptake ratio [15]: 0.51%; RBA [16]: 40.1; uterus to nontarget tissue ratio [19]: 20.54%; RBA [21]: 53.7; RBA [22]: 99; Uterus to nontarget tissue (spleen, muscle, lungs) uptake ratio [23]: 17.64%; ID/g [27]: 0.2%; ID/g [28]: 2.25%; ID/g [29]: 0.53%
